From ChEMBL document CHEMBL4619757, “Identification of new arylsulfide derivatives as anti-melanogenic agents in a zebrafish model” (Bioorg Med Chem Lett, 2020)
The source made the active and inactive calls. No cut-off for these calls is given here.

Columns and labels:
[1] = species on record: Danio rerio; test: Antimelanogenic activity against zebrafish embryo assessed as whitening efficacy at 10 uM; assay type: functional, organism-based
[2] = test system: HMV-2 cell line; test: Antimelanogenic activity against human HMVII cells assessed as melanin content in cell lysate at 100 uM relative to control; assay type: functional
Summary of the method: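 HMV-II human melanoma cells were cultured for 5 days with test sample or DMSO. Melanin pellets were collected from cell lysates, and total melanin content was expressed relative to the DMSO control.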

[3] = species on record: Danio rerio; test: Antimelanogenic activity against zebrafish embryo assessed as whitening efficacy; assay type: functional, organism-based
Summary of the method: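 Synchronized zebrafish embryos were treated with compound and scored for pigmentation. Controls received 0.1% DMSO or 0.2 mM PTU.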

[4] = test system: HMV-2 cell line; test: Antimelanogenic activity against human HMVII cells assessed as change in melanin colour from black to brown; assay type: functional, cell-based
[5] = test system: HMV-2 cell line; test: Antimelanogenic activity against human HMVII cells assessed as melanin content in cell lysate at 1 uM relative to control; assay type: functional
Summary of the method: (§1)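 Human melanoma HMV-II cells were exposed to compound at 1, 10 or 20 µM. Melanin was pelleted from cell lysates, and total melanin content was expressed relative to the DMSO-treated control.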

[6] = test system: HMV-2 cell line; test: Antimelanogenic activity against human HMVII cells assessed as melanin content in cell lysate at 10 uM relative to control; assay type: functional; summary of the method: as §1
[7] = test system: HMV-2 cell line; test: Antimelanogenic activity against human HMVII cells assessed as melanin content in cell lysate at 20 uM relative to control; assay type: functional; summary of the method: as §1
[8] = test system: HMV-2 cell line; test: Antimelanogenic activity against human HMVII cells assessed as reduction in TRP1 mRNA level at 1 to 20 uM measured after 24 hrs by RT-PCR analysis; assay type: functional, cell-based
Summary of the method: (§2)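 HMV-II melanoma cells were treated with compound for 24 h. MITF, TRP-1 and TRP-2 mRNA levels were then quantified by real-time RT-PCR.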

[9] = test system: HMV-2 cell line; test: Antimelanogenic activity against human HMVII cells assessed as reduction in melanin content in cell lysate; assay type: functional, cell-based; summary of the method: as §1
[10] = test system: HMV-2 cell line; test: Antimelanogenic activity against human HMVII cells assessed as reduction in TRP2 mRNA level at 1 to 20 uM measured after 24 hrs by RT-PCR analysis; assay type: functional, cell-based; summary of the method: as §2
[11] = test system: HMV-2 cell line; test: Antimelanogenic activity against human HMVII cells assessed as reduction in MITF mRNA level at 1 to 20 uM measured after 24 hrs by RT-PCR analysis; assay type: functional, cell-based; summary of the method: as §2
[12] = test system: HMV-2 cell line; test: Antimelanogenic activity against human HMVII cells assessed as reduction in tyrosinase mRNA level at 10 to 20 uM measured after 24 hrs by RT-PCR analysis; assay type: functional, cell-based
[13] = test system: HMV-2 cell line; test: Cytotoxicity against human HMVII cells assessed as decrease in cell survival at 20 uM measured after 5 days by Cytox-reagent based relative to control; conditions: hmv-2, 120 h
Summary of the method: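 HMV-II cells were seeded at 7,500 cells/well and cultured 24 h, then exposed to compound for 5 days. Viability was read with CytoX reagent.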

[14] = Toxicity against human eye assessed as effect on tissue viability up to 50 uM measured after 30 mins by MTT assay; assay type: tissue-based; conditions: 0.5 h
Summary of the method: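 Reconstructed human ocular tissue (Neoderm-CD) was exposed to compound up to 50 µM and stained with MTT (1 mg/mL) for 30 min. Formazan was extracted with isopropanol and absorbance read at 570 nm.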

[15] = Toxicity against human skin assessed as effect on tissue viability up to 50 uM measured after 3 hrs by MTT assay

Row | SMILES | Activity [1] | other results
1 | Clc1ccc(Sc2nccc3ccccc23)cc1 | Active | 
2 | c1cnc(Sc2nccc3ccccc23)nc1 | Active | 
3 | Fc1ccc(Sc2ncnc3[nH]cnc23)cc1 | inactive | 
4 | FC(F)(F)c1ccc(Sc2nccc3ccccc23)cc1 | inactive | 
5 | O=c1cc(CO)occ1O [KOJIC ACID] |  | Activity [2]: 45.9%
6 | CCOC(=O)c1ccc(Sc2nccc3ccccc23)cc1 | Active | 
7 | Fc1ccc(Nc2nccc3ccccc23)cc1 | inactive | 
8 | c1ccc(Sc2nccc3ccccc23)cc1 | Active | Activity [3]: Dose-dependent effect
9 | c1ccc2c(Sc3nc4ccccc4s3)nccc2c1 | inactive | 
10 | Fc1ccc(Sc2[nH]cnc3nccc2-3)cc1 | Active | 
11 | Fc1ccc(Sc2ncnc3cc[nH]c23)cc1 | Active | 
12 | Fc1ccc(Sc2nccc3ccccc23)cc1 | Active | Activity [3]: Dose-dependent effect; Activity [4]: Active; Activity [5]: 67.6%; Activity [6]: 31.3%; Activity [7]: 14.6%; inhibition [8]: Active; Activity [9]: Dose-dependent effect; inhibition [10]: Active; inhibition [11]: Active; inhibition [12]: Active; Activity [13]: < 10%; Activity [14]: Non-Toxic; Activity [15]: Non-Toxic
13 | c1ccc2c(Sc3nc4ccccc4[nH]3)nccc2c1 | Active | 
14 | Fc1ccc(Oc2nccc3ccccc23)cc1 | inactive | 
15 | Cc1ccc(Sc2nccc3ccccc23)cc1 | Active | 
16 | Fc1ccc(Sc2ncnc3c(Br)csc23)cc1 | Active | Activity [3]: Dose-dependent effect
17 | Nc1ccc(Sc2nccc3ccccc23)cc1 | Active | 
18 | Fc1ccc(Sc2nccc3ccccc23)c(F)c1 | Active | 
19 | c1ccc2c(Sc3nccc4ccccc34)nccc2c1 | Active | 
20 | OC[C@H]1O[C@@H](Oc2ccc(O)cc2)[C@H](O)[C@@H](O)[C@@H]1O [ARBUTIN] |  | Activity [2]: 85.6%
21 | Fc1ccccc1Sc1nccc2ccccc12 | Active | 
22 | c1ccc(Sc2nccc3ccccc23)nc1 | Active | 
